Source: PubChem
Most compounds without a hit are left out; they make up all but 2.6% or so of the library.
SIRT5 inh – blocks human SIRT5 desuccinylation of peptide. Purified SirT5, succinyl-peptide AMC, trypsin-coupled fluorescence. inhibition, % at 15 µM. 1.1% of 330,000 active; in the data active = inhibition above about 15%
Target sequence (Q9NXA8 whole entry, looked up): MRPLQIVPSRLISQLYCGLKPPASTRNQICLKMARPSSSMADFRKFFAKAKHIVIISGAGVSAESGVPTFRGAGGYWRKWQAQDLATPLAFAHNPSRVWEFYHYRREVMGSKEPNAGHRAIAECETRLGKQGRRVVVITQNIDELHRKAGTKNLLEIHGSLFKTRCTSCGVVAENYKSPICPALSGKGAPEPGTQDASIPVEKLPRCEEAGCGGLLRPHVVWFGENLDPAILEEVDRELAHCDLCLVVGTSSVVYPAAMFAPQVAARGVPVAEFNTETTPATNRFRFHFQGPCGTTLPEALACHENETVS
NSD2 inh – NSD2 (human) methyltransferase inhibition. O96028. NSD2 peptide methylation, AlphaScreen, 120 min. inhibition, % at 12.5 µM. 0.54% of 310,000 active. AID 743445; in the data active = inhibition above about 50%
UCH37 inh – inhibitors of human deubiquitinating enzyme UCH37 | Q9Y5K5 | purified proteasome/UCH37, Ub-AMC cleavage fluorescence | inhibition, % (no concentration beside the values) | 0.33% of 330,000 active;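 active = mean inhibition over replicate wells above about 20%, limit read from the data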;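 also: 0% = compound-free wells with enzyme and 100% = wells lacking proteasome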
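Signal – fluorescence, ex 355 nm, em 460 nm · System – Proteasome-bound UCH37 · Input – 0.15 nM proteasome as dispensed · Timing – 30 min preincubation with enzyme, 25 min cleavage at room temperature · Read-out basis – percent inhibition of cleavage signal versus uninhibited and no-proteasome wells · Medium – Tris-HCl pH 7.4 with ATP-MgCl2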
FGF22 binding – binders of recombinant human FGF22 by thermal shift; Q9HCT0; SYPRO orange fluorescence; percent of sucrose octasulfate shift, DMSO zero; activity (Tm shift, normalised), % at 9.99 µM; 1.5% of 340,000 active; AID 651658;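 active = mean Tm shift, scaled 0 neutral to 100 positive control, at about 1.3% or above, every replicate too, limit read from the data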
Target sequence (Q9HCT0 whole entry, looked up): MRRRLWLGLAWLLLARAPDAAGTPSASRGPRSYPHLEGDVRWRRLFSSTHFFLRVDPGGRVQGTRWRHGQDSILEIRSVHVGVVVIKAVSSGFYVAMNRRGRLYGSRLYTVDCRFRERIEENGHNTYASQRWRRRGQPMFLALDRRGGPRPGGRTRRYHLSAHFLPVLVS
CASP6 VEID inh – caspase-6 (human) enzyme inhibition; P55212; purified caspase-6, Z-VEID-R110 cleavage fluorescence; inhibition, % at 12.5 µM; 0.53% of 350,000 active; AID 686996;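 active = mean inhibition across replicates at least about 35%, with every replicate also reaching that limit, limit read from the data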;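 also: 0% = median of neutral control wells and 100% = no fluorescence left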
An asterisk follows results filed as active; . = no result given; ! = not confirmed by another sample.

SMILES	SIRT5 inh	NSD2 inh	UCH37 inh	FGF22 binding	CASP6 VEID inh
COc1ccccc1CNS(=O)(=O)c1cc(CN2C(=O)c3cccnc3C2=O)ccc1OC	-3	-3	0	0	0
CC(=NNC(=O)CN1CCN(Cc2ccccc2Cl)CC1)c1ccncc1	.	.	-2	.	.
CC(C)NC(=O)N(C)C[C@@H]1OCc2cnnn2CCCC(=O)N([C@@H](C)CO)C[C@H]1C	26*!	.	.	0	-1
CCCNC(=O)CN1C(=O)NC(CCc2ccccc2)C1=O (configuration not stated)	-1	-2	4	0	1
C[C@@H]1CN([C@@H](C)CO)C(=O)Cc2cc(NS(=O)(=O)c3cn(C)cn3)ccc2O[C@H]1CN(C)S(=O)(=O)c1cn(C)cn1	-4	.	.	0	0
Cc1ccc2c(c1)c1c(n2CC(O)CN2CCCCCC2)CCCC1 (configuration not stated)	-6	23	3	0	.
COc1ccc(-c2coc3cc(O)cc(O)c3c2=O)cc1	-2	.	2	2.2*	-1
COc1cc2c3nnc(-c4ccc(F)cc4)c-3cn(Cc3ccc(C)cc3)c2cc1OC	2	.	-22	0	-2
COc1ccc(NC(=S)NC23CN4CN(CN(C4)C2)C3)c(OC)c1	-2	6	-1	44*	-87
O=C(CCC1CCCN(C(=O)c2ccc3c(c2)OCO3)C1)NCc1ccc(F)c(F)c1 (configuration not stated)	2	1	4	43*	-1
N#Cc1cc(-c2ccccc2)oc1N=Cc1ccccc1O	.	.	-2	.	.
CCOC(=O)c1c(CS(=O)(=O)c2ccccc2)n(C)c2cc(Br)c(O)c(CN(C)C)c12	.	1	4	0	-1
O=C(c1cccnc1)N1N=C(C2CC2)CC1(O)C(F)(F)F (configuration not stated)	-2	0	2	44*	0
Cc1[nH]nc2c1C(c1cccs1)C1=C(CCCC1=O)N2 (configuration not stated)	-5	.	-35	43*	-1
C=CCNC(=O)[C@@H]1[C@H]2C(=O)O[C@H](c3ccccc3)[C@H](c3ccccc3)N2[C@H](c2ccccc2OCCO)[C@@]12C(=O)N(C(=O)OCCOC)c1ccc(C#CCC(C(=O)OC)C(=O)OC)cc12	14	.	.	0	2
O=c1cc(-c2ccc(O)c(-c3c(O)cc(O)c4c(=O)cc(-c5ccc(O)cc5)oc34)c2)oc2cc(O)cc(O)c12	-4	.	2	45*	3
Cc1ccc(S(=O)(=O)Nc2ccc3c(c2)CC(=O)N([C@@H](C)CO)C[C@H](C)[C@@H](CN(C)CC2CC2)O3)cc1	-1	.	.	0	-4
COc1cccc(S(=O)(=O)N(C)C[C@H]2Oc3cc(C4=CCCCC4)ccc3S(=O)(=O)N([C@@H](C)CO)C[C@@H]2C)c1	-1	.	.	0	0
Cc1ccc(CN2CCN(N=Cc3cccn3C)CC2)c(C)c1	.	.	0	.	.
CCOc1cc(/C=C2\NC(=S)N(C)C2=O)ccc1OCc1ccc(C(=O)O)cc1	11	9	2	1	9
C[C@@H]1CN([C@H](C)CO)C(=O)c2cc(C#Cc3ccccc3F)cnc2O[C@@H]1CN(C)C(=O)C1CCCCC1	2	.	.	0	-1
COc1ccccc1NC(=S)N/N=C/c1ccc(O)cc1	0	2	.	1.5*	2
CSc1cccc(NC(=O)CCNC(=O)c2ccco2)c1	3	-22	5	43*	-5
O=C1N=c2ccccc2=C1c1sc(NS(=O)(=O)Cc2ccccc2)nc1O	3	11	6	1.3*	4
Cc1ccc(NC(=O)N2CCCC2C(=O)NCC2CCCO2)cc1 (configuration not stated)	-3	-7	2	43*	-1
SMILES	SIRT5 inh	NSD2 inh	UCH37 inh	FGF22 binding	CASP6 VEID inh
CCN(CC)C(=O)COc1ccc(/C(C)=N/NC(=O)c2ccccc2Br)cc1	-1	-3	.	1	.
C/C=C/c1ccc2c(c1)O[C@@H](CN(C)C)[C@@H](C)CN([C@H](C)CO)S2(=O)=O	-1	.	.	0	0
CCN1CCN(C(=O)NC(c2ccc(C)c(F)c2)C(Cl)Cl)CC1 (configuration not stated)	3	-2	3	44*	0
C[C@@H]1CN([C@H](C)CO)C(=O)c2cc(NC(=O)CCCN(C)C)ccc2O[C@H]1CN(C)Cc1ccc(-c2ccccc2)cc1	0	.	.	0	4
NC(=S)N=Nc1c(O)n(CCCl)c2ccc(Cl)cc12	-1	-2	3	44*	-4
CCOc1ccc2[nH]c(=O)c(CN(CCCN3CCOCC3)Cc3nnnn3Cc3ccc(OC)cc3)cc2c1	-5	3	-53	43*	1
COc1ccc(-c2nn(-c3ccccc3)cc2/C=C2/SC(=S)N(CCC(=O)O)C2=O)c(C)c1	8	8	.	0	29
COc1ccccc1NC(=O)N(C)C[C@H]1Oc2ncc(C#CC(C)C)cc2C(=O)N([C@@H](C)CO)C[C@@H]1C	16*	.	.	0	1
O=c1[nH]c2ccccc2nc1C=C(O)C(F)F	.	.	-11	.	.
CCN(CC)S(=O)(=O)c1ccc(C(=O)NCCN2C(=O)S/C(=C\c3cccnc3)C2=O)cc1	1	-3	8	0	-2
C[C@H]1CN([C@@H](C)CO)C(=O)c2cc(NC(=O)Cc3cn(C)c4ccccc34)ccc2O[C@H]1CN(C)C(=O)Nc1ccc(F)cc1	2	.	.	0	-1
Cc1ccc(S(=O)(=O)/N=C2/NC(=O)/C(=C/c3cc([N+](=O)[O-])ccc3O)S2)cc1	12	11	.	42	37*
CCCN1C[C@@H](C)[C@@H](OC)CN(C)C(=O)c2cc(NS(=O)(=O)CC)ccc2OC[C@@H]1C	3	.	.	0	0
Cc1ccccc1NC(=O)CCC(=O)N/N=C/c1ccc(F)cc1	-9	-3	.	43*	5
O=C1Cc2ccccc2C(=O)N1Cc1ccccc1	.	4	26*	.	.
CC(C)CC#Cc1cnc2c(c1)C(=O)N([C@@H](C)CO)C[C@H](C)[C@@H](CN(C)C(=O)c1ccc3c(c1)OCO3)O2	2	.	.	0	2
O=C(Nc1ccccc1)Nc1ccc(F)cc1F	-1	-4	3	43*	-2
COc1cnc(-c2cccc(C(F)(F)F)c2)nc1OC	-8	-2	2	43*	0
Cc1ccc(Sc2ccc(/C=C3/C(=O)NN(c4ccccc4)C3=O)o2)cc1	8	11	14	0	24
CC(=O)c1ccc(S(=O)(=O)Nc2c(C)nn(C)c2C)cc1	-2	10	0	0	43*
